Assay results published in ChEMBL document CHEMBL5143731, “N-Acylamino Saccharin as an Emerging Cysteine-Directed Covalent Warhead and Its Application in the Identification of Novel FBPase Inhibitors toward Glucose Reduction” (J Med Chem, 2022).
Calls of active or inactive are those of the source. No cut-off for these calls is given here.

Experiments:
[1] = Half life of the compound in buffer; format: physicochemical
Method in brief: (§1)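 Electrophile (20 μmol) incubated at 37 °C either in pH 7.4 buffer, or in DMSO-d6/D2O (5:1), with or without glutathione. Decay followed by 1H NMR kinetics. First-order rate constant kpseudo-1st taken from ln[electrophile] versus time; t1/2 = 0.693/(60×k), in min.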

[2] = Half life of the compound in DMSO; format: physicochemical; method in brief: as §1
[3] = Half life of the compound in GSH; format: physicochemical; conditions: GSH (glutathione); method in brief: as §1
[4] = molecular target: T1, Fructose-1,6-bisphosphatase 1 (Homo sapiens, UniProt P09467); assay: Inhibition of human FBPase expressed Escherichia coli BL21 in by malachite green dye based spectrophotometry
T1 sequence (P09467 whole entry): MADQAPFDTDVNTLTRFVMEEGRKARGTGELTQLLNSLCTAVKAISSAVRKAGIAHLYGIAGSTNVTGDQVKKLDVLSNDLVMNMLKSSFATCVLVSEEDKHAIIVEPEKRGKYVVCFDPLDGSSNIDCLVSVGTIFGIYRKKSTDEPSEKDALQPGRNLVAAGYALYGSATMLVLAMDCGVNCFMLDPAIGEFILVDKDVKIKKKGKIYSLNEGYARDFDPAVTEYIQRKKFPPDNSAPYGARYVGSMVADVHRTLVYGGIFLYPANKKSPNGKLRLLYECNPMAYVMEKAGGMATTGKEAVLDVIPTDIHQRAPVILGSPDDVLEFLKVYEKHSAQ
Method in brief: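 His-tagged human liver FBPase expressed in E. coli BL21(DE3) and purified by Ni affinity. Phosphate released from FBP complexed with ammonium molybdate/malachite green and read at 620 nm against a KH2PO4 standard curve (2−60 μM). Initial rates at saturating substrate, fixed effector and varied inhibitor fitted to the Hill equation for IC50.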

[5] = organism: Homo sapiens; assay: Selectivity ratio of IC50 for human FBPase to IC50 for recombinant ALDOA (unknown origin)
Method in brief: (§2)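 Aldolase (ALDOA/B/C) IC50 by NADH-coupled assay: enzyme plus serial compound dilutions, 0.41 mM NADH and TPI in 0.1 M Tris pH 7.4/0.2 M K-acetate, 3 min at 37 °C. Started with FBP and […], A340 read every 30 s for 6 min. Ratios against the FBPase IC50 from malachite green phosphate assay (620 nm).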

[6] = organism: Homo sapiens; assay: Selectivity ratio of IC50 for human FBPase to IC50 for recombinant ALDOB (unknown origin); method in brief: as §2
[7] = organism: Homo sapiens; assay: Selectivity ratio of IC50 for human FBPase to IC50 for recombinant ALDOC (unknown origin); method in brief: as §2
[8] = organism: Homo sapiens; assay: Selectivity ratio of IC50 for human FBPase to IC50 for human GAPDH
Method in brief: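 Recombinant human GAPDH (His-tag, E. coli; 0.1 mg/mL final) preincubated 30 min with compound in 10 mM sodium pyrophosphate pH 8.5 at 37 °C. Started with arsenate, 4 mM NAD+ and 12 mM G3P; A340 at 4 min. Ratio taken against FBPase IC50 from the malachite green phosphate-release assay.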

[9] = molecular target: T2, Tyrosine-protein kinase JAK3 (Homo sapiens) (UniProt P52333); assay: Inhibition of JAK3 (unknown origin) at 300 uM measured after 40 mins in presence of ATP by luminescence assay relative to control
T2 sequence (whole entry): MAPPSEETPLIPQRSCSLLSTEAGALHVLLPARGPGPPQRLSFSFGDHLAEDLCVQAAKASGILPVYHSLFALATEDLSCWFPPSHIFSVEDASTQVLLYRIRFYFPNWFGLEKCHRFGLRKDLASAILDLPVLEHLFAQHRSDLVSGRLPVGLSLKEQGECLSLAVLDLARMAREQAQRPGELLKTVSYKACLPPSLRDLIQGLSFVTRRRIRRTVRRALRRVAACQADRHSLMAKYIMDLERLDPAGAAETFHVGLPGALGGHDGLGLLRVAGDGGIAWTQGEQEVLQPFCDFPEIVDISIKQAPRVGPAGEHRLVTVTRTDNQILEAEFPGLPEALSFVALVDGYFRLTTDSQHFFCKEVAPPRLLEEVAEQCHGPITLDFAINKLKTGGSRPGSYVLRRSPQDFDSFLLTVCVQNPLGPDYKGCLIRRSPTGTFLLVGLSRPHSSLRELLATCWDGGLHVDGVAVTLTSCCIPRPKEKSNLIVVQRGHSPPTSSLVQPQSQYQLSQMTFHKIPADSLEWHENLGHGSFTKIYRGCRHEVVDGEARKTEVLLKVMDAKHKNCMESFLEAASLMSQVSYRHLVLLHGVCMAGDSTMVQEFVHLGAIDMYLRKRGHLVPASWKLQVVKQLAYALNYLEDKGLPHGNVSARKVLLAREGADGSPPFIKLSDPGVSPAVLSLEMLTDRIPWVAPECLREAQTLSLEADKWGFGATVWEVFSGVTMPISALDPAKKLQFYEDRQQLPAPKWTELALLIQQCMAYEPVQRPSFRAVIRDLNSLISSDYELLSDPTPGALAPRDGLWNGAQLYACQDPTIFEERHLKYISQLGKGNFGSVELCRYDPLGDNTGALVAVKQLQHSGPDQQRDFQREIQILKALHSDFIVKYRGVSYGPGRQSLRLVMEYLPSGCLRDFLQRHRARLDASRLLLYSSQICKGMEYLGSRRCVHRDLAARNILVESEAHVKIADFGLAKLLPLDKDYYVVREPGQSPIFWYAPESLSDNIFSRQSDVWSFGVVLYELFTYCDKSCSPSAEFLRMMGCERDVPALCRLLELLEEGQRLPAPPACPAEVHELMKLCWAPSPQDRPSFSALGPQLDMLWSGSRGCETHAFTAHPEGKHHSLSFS
Method in brief: (§3)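 Kinase reaction (50 μL): 40 mM Tris pH 7.4, 10 mM MgCl2, 0.1 mg/mL BSA, 1 mM DTT, 10 μM ATP, kinase and substrate, with 1% final DMSO. Run 40 min at 30 °C. Residual ATP read by Kinase-Glo Plus luminescence, inversely related to kinase activity.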

[10] = molecular target: Epidermal growth factor receptor (Homo sapiens) (UniProt P00533); assay: Inhibition of EGFR (unknown origin) at 300 uM measured after 40 mins in presence of ATP by luminescence assay relative to control; method in brief: as §3
[11] = molecular target: Tyrosine-protein kinase BTK (Homo sapiens) (UniProt Q06187); assay: Inhibition of BTK (unknown origin) at 300 uM measured after 40 mins in presence of ATP by luminescence assay relative to control; method in brief: as §3
[12] = molecular target: T3, Fructose-1,6-bisphosphatase 1 (Homo sapiens) (UniProt P09467); assay: Binding affinity to ABPP-labeled FBPase (unknown origin) by silver staining based streptavidin blotting; conditions: dose 2-10 µM, DDE = dose-dependent effect
T3 sequence (whole entry): T1 sequence (P09467 whole entry)
Method in brief: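 LO2 cell lysate (2 mg/mL protein, RPMI-1640/10% FBS cultures lysed at 70−80% confluence) or purified FBPase labelled with a series of alkyne probe concentrations, 37 °C, 2 h. CuAAC with 0.5 mM each of biotin-PEG3-azide, ascorbate, THPTA and CuSO4, 37 °C, 1 h. Samples run on 10% SDS-PAGE, then silver staining and streptavidin-HRP blot with ECL detection.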

[13] = molecular target: T3, Fructose-1,6-bisphosphatase 1 (Homo sapiens); assay: Binding affinity to ABPP-labeled FBPase (unknown origin) at 2 to 8 uM by silver staining based streptavidin blotting; conditions: dose 2-8 µM
Method in brief: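 LO2 lysate (2 mg/mL) treated with 2−8 μM alkyne probe, 37 °C, 2 h. Click-biotinylated by CuAAC (0.5 mM reagents, 1 h, 37 °C), resolved by 10% SDS-PAGE. Probed by silver stain and streptavidin-HRP blot; labelled bands near 35 kDa read. 2 μM iodoacetamide alkyne served as the reference.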

Chain of Tyrosine-protein kinase BTK (Homo sapiens) (Q06187 whole entry): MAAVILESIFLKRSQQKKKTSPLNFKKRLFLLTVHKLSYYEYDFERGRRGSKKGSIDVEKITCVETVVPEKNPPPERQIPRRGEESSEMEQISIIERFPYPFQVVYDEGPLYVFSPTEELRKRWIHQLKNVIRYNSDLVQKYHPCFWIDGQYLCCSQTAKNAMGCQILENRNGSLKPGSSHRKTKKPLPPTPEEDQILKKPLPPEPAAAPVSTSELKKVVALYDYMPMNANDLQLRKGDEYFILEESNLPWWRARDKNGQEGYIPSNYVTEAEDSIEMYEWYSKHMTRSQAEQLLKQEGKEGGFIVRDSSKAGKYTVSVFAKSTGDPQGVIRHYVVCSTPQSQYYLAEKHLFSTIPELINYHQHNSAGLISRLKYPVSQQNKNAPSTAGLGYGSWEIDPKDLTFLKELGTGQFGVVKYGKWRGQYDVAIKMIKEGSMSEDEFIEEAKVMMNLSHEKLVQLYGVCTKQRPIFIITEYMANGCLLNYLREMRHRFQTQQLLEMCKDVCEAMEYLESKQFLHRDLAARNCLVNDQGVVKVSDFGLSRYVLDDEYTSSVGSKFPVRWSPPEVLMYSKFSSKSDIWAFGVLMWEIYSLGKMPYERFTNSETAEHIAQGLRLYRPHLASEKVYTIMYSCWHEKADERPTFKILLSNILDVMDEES
Chain of Epidermal growth factor receptor (Homo sapiens) (P00533 whole entry): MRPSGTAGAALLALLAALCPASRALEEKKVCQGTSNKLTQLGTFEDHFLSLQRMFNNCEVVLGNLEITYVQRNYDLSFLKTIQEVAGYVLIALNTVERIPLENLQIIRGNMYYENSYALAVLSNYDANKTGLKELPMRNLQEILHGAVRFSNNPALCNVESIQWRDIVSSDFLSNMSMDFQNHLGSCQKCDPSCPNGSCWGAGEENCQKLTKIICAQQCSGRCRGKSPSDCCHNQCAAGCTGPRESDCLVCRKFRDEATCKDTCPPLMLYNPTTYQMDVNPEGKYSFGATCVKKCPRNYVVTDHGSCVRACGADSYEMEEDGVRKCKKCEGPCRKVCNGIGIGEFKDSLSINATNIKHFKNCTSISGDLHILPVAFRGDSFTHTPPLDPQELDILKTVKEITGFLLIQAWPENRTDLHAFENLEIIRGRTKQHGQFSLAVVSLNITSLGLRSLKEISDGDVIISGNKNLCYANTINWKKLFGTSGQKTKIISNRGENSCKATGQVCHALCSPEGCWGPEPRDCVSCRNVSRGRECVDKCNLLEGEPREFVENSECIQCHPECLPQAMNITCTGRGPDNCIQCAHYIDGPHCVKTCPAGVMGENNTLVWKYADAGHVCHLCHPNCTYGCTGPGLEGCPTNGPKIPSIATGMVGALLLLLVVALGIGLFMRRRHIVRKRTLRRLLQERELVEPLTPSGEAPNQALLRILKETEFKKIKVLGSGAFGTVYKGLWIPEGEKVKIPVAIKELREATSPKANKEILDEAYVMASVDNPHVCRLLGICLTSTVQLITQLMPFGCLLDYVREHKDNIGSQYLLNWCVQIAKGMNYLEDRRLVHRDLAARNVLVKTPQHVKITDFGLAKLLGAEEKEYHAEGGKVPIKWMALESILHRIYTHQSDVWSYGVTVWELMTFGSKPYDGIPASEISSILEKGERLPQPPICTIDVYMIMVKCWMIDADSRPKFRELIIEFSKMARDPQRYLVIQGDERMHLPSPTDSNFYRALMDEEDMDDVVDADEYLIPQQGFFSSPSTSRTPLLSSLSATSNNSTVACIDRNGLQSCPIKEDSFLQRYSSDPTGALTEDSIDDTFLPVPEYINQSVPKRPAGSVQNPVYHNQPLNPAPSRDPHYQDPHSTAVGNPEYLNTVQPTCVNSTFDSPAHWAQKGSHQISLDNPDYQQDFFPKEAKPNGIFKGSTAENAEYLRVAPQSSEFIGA

Row | SMILES | half-life [1] [h] | half-life [2] [h] | half-life [3] [h] | other results
1 | O=C(NCc1ccc(Br)cc1)N1C(=O)c2ccccc2S1(=O)=O | – | – | 0.187 | –
2 | O=C(NCc1cccc(Br)c1)N1C(=O)c2ccccc2S1(=O)=O | > 167 | > 167 | 0.492 | –
3 | COc1ccc(CNC(=O)N2C(=O)c3ccccc3S2(=O)=O)cc1 | – | – | 0.187 | –
4 | O=C(c1ccccc1)N1Cc2ccccc2S1(=O)=O | > 167 | > 167 | > 167 | –
5 | Cc1ccccc1CNC(=O)N1C(=O)c2ccccc2S1(=O)=O | > 167 | > 167 | 0.792 | IC50 [4]: 3.6 µM; Ratio IC50 [5]: > 25; Ratio IC50 [6]: > 25; Ratio IC50 [7]: > 25; Ratio IC50 [8]: 3.6
6 | O=C(c1ccccc1)N1Cc2ccccc2C1=O | > 167 | > 167 | > 167 | –
7 | COc1cccc(CNC(=O)N2C(=O)c3ccccc3S2(=O)=O)c1 | > 167 | > 167 | 0.523 | IC50 [4]: 1.9 µM; Ratio IC50 [5]: > 25; Ratio IC50 [6]: > 25; Ratio IC50 [7]: > 25; Ratio IC50 [8]: > 25
8 | O=C(NCc1cccs1)N1C(=O)c2ccccc2S1(=O)=O | > 167 | > 167 | 0.365 | –
9 | COc1ccccc1CNC(=O)N1C(=O)c2ccccc2S1(=O)=O | > 167 | > 167 | 1.12 | inhibition [9]: < 50%; IC50 [4]: 1.7 µM; inhibition [10]: < 50%; Ratio IC50 [5]: > 25; Ratio IC50 [6]: > 25; Ratio IC50 [7]: > 25; Ratio IC50 [8]: > 25; inhibition [11]: < 50%
10 | O=C(NCC1CCCCC1)N1C(=O)c2ccccc2S1(=O)=O | > 167 | > 167 | 0.963 | IC50 [4]: 16.4 µM
11 | C#Cc1ccc(CNC(=O)N2C(=O)c3ccccc3S2(=O)=O)cc1 | – | – | – | Activity [12]: Dde; Activity [13]: Active
12 | O=C(NCc1ccccc1C(F)(F)F)N1C(=O)c2ccccc2S1(=O)=O | > 167 | > 167 | 0.187 | –
13 | O=C(NCc1ccccc1Cl)N1C(=O)c2ccccc2S1(=O)=O | > 167 | > 167 | 0.42 | –
14 | O=C(NCc1ccccc1F)N1C(=O)c2ccccc2S1(=O)=O | > 167 | > 167 | 0.598 | IC50 [4]: 4.2 µM; Ratio IC50 [5]: > 25; Ratio IC50 [6]: > 25; Ratio IC50 [7]: > 25; Ratio IC50 [8]: 16.3
15 | O=C(NCc1ccc(C(F)(F)F)cc1)N1C(=O)c2ccccc2S1(=O)=O | > 167 | > 167 | 0.212 | –
16 | CCCNC(=O)N1C(=O)c2ccccc2S1(=O)=O | > 167 | > 167 | 0.775 | IC50 [4]: > 500 µM
17 | O=C(NCc1cccc2ccccc12)N1C(=O)c2ccccc2S1(=O)=O | > 167 | > 167 | 0.395 | –

The next lines start with results.

Row | half-life [1] [h] | half-life [2] [h] | half-life [3] [h] | SMILES | other results
18 | > 167 | > 167 | 0.56 | O=C(NCCc1ccccc1)N1C(=O)c2ccccc2S1(=O)=O | –
19 | > 167 | > 0.875 | – | O=C(c1ccccc1)N1C(=O)c2ccccc2S1(=O)=O | –
20 | > 167 | 3.04 | – | O=C(Oc1ccccc1)N1C(=O)c2ccccc2S1(=O)=O | –
21 | > 167 | 5.78 | – | O=C(CCc1ccccc1)N1C(=O)c2ccccc2S1(=O)=O | –
22 | > 167 | > 167 | 0.663 | CC(NC(=O)N1C(=O)c2ccccc2S1(=O)=O)c1ccccc1 (stereo unspecified) | IC50 [4]: 8.7 µM; Ratio IC50 [5]: > 25; Ratio IC50 [6]: > 25; Ratio IC50 [7]: > 25; Ratio IC50 [8]: 1.3
23 | > 167 | 3.4 | – | O=C(Cc1ccccc1)N1C(=O)c2ccccc2S1(=O)=O | –
24 | > 167 | > 167 | 0.253 | O=C(NCc1ccccc1Br)N1C(=O)c2ccccc2S1(=O)=O | –
25 | > 167 | > 167 | < 0.0167 | O=C(OCc1ccccc1)N1C(=O)c2ccccc2S1(=O)=O | –
